pEC50, pIC50: −log10 of the molar value. *1 amine or outer side, *2 acyl side, *3 side chain or, on linkers, in order; H or OH if unused. Where a SMILES comes first, the peptide text is derived from it. Side-chain parts run from the residue outwards. [ ]: non-standard residue; d: D form. The star is where a group is joined. NH(2-CF3-phenyl) = FC(F)(F)c1ccccc1N*; NH(1-naphthyl) = c1ccc2c(N*)cccc2c1; NH(2,6-Me2-phenyl) = Cc1cccc(C)c1N*; NHPh(4-CF3) = FC(F)(F)c1ccc(N*)cc1; NH(3-Cl-phenyl) = Clc1cccc(N*)c1; NH(4-Cl-phenyl) = Clc1ccc(N*)cc1; hCit = NC(=O)NCCCC[C@H](N)C(=O)O; NH(4-Me-phenyl) = Cc1ccc(N*)cc1; NH(2-Me-phenyl) = Cc1ccccc1N*; X3 = O=[N+]([O-])c1ccccc1N*; hLys = NCCCCC[C@H](N)C(=O)O; NH(2-ClPh) = Clc1ccccc1N*; X9 = FC(F)(F)c1cccc(N*)c1; Orn = NCCC[C@H](N)C(=O)O; βNA = c1ccc2cc(N*)ccc2c1; X8 = Clc1ccc(N*)c(Cl)c1; 2Abz = Nc1ccccc1C(=O)O; Boc = CC(C)(C)OC(=O)*; NHcHex = C1CCC(N*)CC1; X1 = Clc1cccc(Cl)c1N*; CO = O=C([*:1])[*:2]; NHBn = c1ccc(CN*)cc1; X2 = CC(C)c1ccccc1N*; NHtBu = CC(C)(C)N*; X10 = Brc1ccccc1N*; X5 = Cc1cccc(N*)c1; X6 = COc1ccccc1N*
Experiments:
[1] = target: T1, Cholecystokinin receptor type A (Cavia porcellus, UniProt Q63931); assay: Binding affinity towards cholecystokinin type A receptor in guinea pig pancreas by using [125I]BH-CCK-8 as radioligand; assay type: tissue-based
T1 sequence (Q63931 whole entry): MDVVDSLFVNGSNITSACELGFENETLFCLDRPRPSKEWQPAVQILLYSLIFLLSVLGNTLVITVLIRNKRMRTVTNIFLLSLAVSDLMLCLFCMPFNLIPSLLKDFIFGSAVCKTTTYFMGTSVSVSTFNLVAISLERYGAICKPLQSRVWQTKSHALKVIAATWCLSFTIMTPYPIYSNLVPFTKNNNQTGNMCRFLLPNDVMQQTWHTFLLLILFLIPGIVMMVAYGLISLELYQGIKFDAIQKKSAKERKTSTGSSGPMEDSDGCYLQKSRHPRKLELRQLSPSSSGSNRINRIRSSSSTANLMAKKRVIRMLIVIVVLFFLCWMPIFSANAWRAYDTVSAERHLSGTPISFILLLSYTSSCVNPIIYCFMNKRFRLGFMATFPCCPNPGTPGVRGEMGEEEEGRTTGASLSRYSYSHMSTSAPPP
Summary of the method: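 Radioligand displacement of [125I]Bolton-Hunter CCK-8, guinea pig pancreas (CCK-A) or cortex (CCK-B) membranes. […] Each determination was run in duplicate with <5% sample variability. Means ±SE are given where there were three or more determinations.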

[2] = target: T1, Cholecystokinin receptor type A; assay: Binding affinity for Cholecystokinin type A receptor in guinea pig pancreas by using [125I]BH-CCK-8 as radioligand
Cavia porcellus [3] = organism: Cavia porcellus; assay: The compound was tested for effective concentration for amylase release in guinea pig pancreatic Acini; assay type: functional
Summary of the method: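 Amylase release from guinea pig pancreatic acini. […] Each determination was run in duplicate with <5% sample variability. Means ±SE are given where there were three or more determinations.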

[4] = Selectivity ratio of IC50 measured in guinea pig cortex to that of IC50 for guinea pig pancreas; settings: Cavia porcellus
Cavia porcellus [5] = organism: Cavia porcellus; assay: Percentage response in phosphoinositide hydrolysis relative to maximal response elicited by CCK-8 in guinea pig pancreatic acini; assay type: functional
Summary of the method: (§1)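 Guinea pig pancreatic acini, phosphoinositide hydrolysis. […] Efficacy is expressed as % of the maximal response elicited by CCK-8. Each determination was run in duplicate with <5% sample variability. Means ±SE are given for three or more determinations.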

Cavia porcellus [6] = organism: Cavia porcellus; assay: Effective concentration for hydrolysis of phosphoinositide in guinea pig pancreatic Acini; assay type: functional; summary of the method: as §1

| SMILES | pIC50 [1] | pIC50 [2] | pEC50 (Cavia porcellus [3]) | Selectivity [4] | Max response (Cavia porcellus [5]) [%] | pEC50 (Cavia porcellus [6]) |
| --- | --- | --- | --- | --- | --- | --- |
| Cc1ccccc1/N=C(/S)NCCCC[C@H](NC(=O)[C@H](Cc1c[nH]c2ccccc12)NC(=O)OC(C)(C)C)C(=O)N[C@@H](CC(=O)O)C(=O)N[C@@H](Cc1ccccc1)C(N)=O | 6.66 | – | – | – | – | – |
| CC(C)(C)OC(=O)N[C@@H](Cc1c[nH]c2ccccc12)C(=O)N[C@@H](CCCC/N=C(\S)Nc1ccc(Cl)cc1)C(=O)N[C@@H](CC(=O)O)C(=O)N[C@@H](Cc1ccccc1)C(N)=O | – | 6.57 | – | – | – | – |
| CC(C)(C)OC(=O)N[C@@H](Cc1c[nH]c2ccccc12)C(=O)N[C@@H](CCCC/N=C(\S)Nc1ccccc1Cl)C(=O)N[C@@H](CC(=O)O)C(=O)N[C@@H](Cc1ccccc1)C(N)=O | – | 7.00 | 7.70 | 29 | 83 | – |
| COC(=O)c1ccccc1NC(=O)NCCCC[C@H](NC(=O)[C@H](Cc1c[nH]c2ccccc12)NC(=O)OC(C)(C)C)C(=O)N[C@@H](CC(=O)O)C(=O)N[C@@H](Cc1ccccc1)C(N)=O (Boc-WK([CO-2Abz-OMe])DF-NH2) | – | 7.47 | – | 91 | – | – |
| CC(C)(C)OC(=O)N[C@@H](Cc1c[nH]c2ccccc12)C(=O)N[C@@H](CCCCNC(=O)Nc1cccc2ccccc12)C(=O)N[C@@H](CC(=O)O)C(=O)N[C@@H](Cc1ccccc1)C(N)=O (Boc-WK([CO-NH(1-naphthyl)])DF-NH2) | – | 7.80 | 8.80 | 690 | 103 | 7.85 |
| Cc1cccc(C)c1NC(=O)NCCCC[C@H](NC(=O)[C@H](Cc1c[nH]c2ccccc12)NC(=O)OC(C)(C)C)C(=O)N[C@@H](CC(=O)O)C(=O)N[C@@H](Cc1ccccc1)C(N)=O (Boc-WK([CO-NH(2,6-Me2-phenyl)])DF-NH2) | – | 6.10 | – | – | 40 | 6.04 |
| CC(C)(C)OC(=O)N[C@@H](Cc1c[nH]c2ccccc12)C(=O)N[C@@H](CCCCNC(=O)Nc1ccccc1C(F)(F)F)C(=O)N[C@@H](CC(=O)O)C(=O)N[C@@H](Cc1ccccc1)C(N)=O (Boc-WK([CO-NH(2-CF3-phenyl)])DF-NH2) | – | 8.10 | 9.11 | – | 100 | 8.21 |
| CC(C)(C)OC(=O)N[C@@H](Cc1c[nH]c2ccccc12)C(=O)N[C@@H](CCCCNC(=O)Nc1ccccc1Cl)C(=O)N[C@@H](CC(=O)O)C(=O)N[C@@H](Cc1ccccc1)C(N)=O (Boc-WK([CO-NH(2-ClPh)])DF-NH2) | – | – | – | – | 91 | 8.34 |
| Cc1ccccc1NC(=O)NCCCC[C@H](NC(=O)[C@H](Cc1c[nH]c2ccccc12)NC(=O)OC(C)(C)C)C(=O)N[C@@H](CC(=O)O)C(=O)N[C@@H](Cc1ccccc1)C(N)=O (Boc-WK([CO-NH(2-Me-phenyl)])DF-NH2) | – | – | – | – | 101 | 7.92 |
| CC(C)(C)OC(=O)N[C@@H](Cc1c[nH]c2ccccc12)C(=O)N[C@@H](CCCCNC(=O)Nc1cccc(Cl)c1)C(=O)N[C@@H](CC(=O)O)C(=O)N[C@@H](Cc1ccccc1)C(N)=O (Boc-WK([CO-NH(3-Cl-phenyl)])DF-NH2) | – | 7.29 | 8.36 | – | 93 | – |
| CC(C)(C)OC(=O)N[C@@H](Cc1c[nH]c2ccccc12)C(=O)N[C@@H](CCCCNC(=O)Nc1ccc(Cl)cc1)C(=O)N[C@@H](CC(=O)O)C(=O)N[C@@H](Cc1ccccc1)C(N)=O (Boc-WK([CO-NH(4-Cl-phenyl)])DF-NH2) | – | 7.22 | 8.02 | – | 91 | – |
| Cc1ccc(NC(=O)NCCCC[C@H](NC(=O)[C@H](Cc2c[nH]c3ccccc23)NC(=O)OC(C)(C)C)C(=O)N[C@@H](CC(=O)O)C(=O)N[C@@H](Cc2ccccc2)C(N)=O)cc1 (Boc-WK([CO-NH(4-Me-phenyl)])DF-NH2) | – | – | – | – | 91 | 6.85 |
| CC(C)(C)OC(=O)N[C@@H](Cc1c[nH]c2ccccc12)C(=O)N[C@@H](CCCCNC(=O)NCc1ccccc1)C(=O)N[C@@H](CC(=O)O)C(=O)N[C@@H](Cc1ccccc1)C(N)=O (Boc-WK([CO-NHBn])DF-NH2) | – | 6.64 | – | – | – | – |
| CC(C)(C)OC(=O)N[C@@H](Cc1c[nH]c2ccccc12)C(=O)N[C@@H](CCCCNC(=O)Nc1ccc(C(F)(F)F)cc1)C(=O)N[C@@H](CC(=O)O)C(=O)N[C@@H](Cc1ccccc1)C(N)=O (Boc-WK([CO-NHPh(4-CF3)])DF-NH2) | – | 6.77 | – | 5 | – | – |
| CC(C)(C)OC(=O)N[C@@H](Cc1c[nH]c2ccccc12)C(=O)N[C@@H](CCCCNC(=O)NC1CCCCC1)C(=O)N[C@@H](CC(=O)O)C(=O)N[C@@H](Cc1ccccc1)C(N)=O (Boc-WK([CO-NHcHex])DF-NH2) | – | – | 8.38 | – | 97 | 7.26 |
| CC(C)(C)NC(=O)NCCCC[C@H](NC(=O)[C@H](Cc1c[nH]c2ccccc12)NC(=O)OC(C)(C)C)C(=O)N[C@@H](CC(=O)O)C(=O)N[C@@H](Cc1ccccc1)C(N)=O (Boc-WK([CO-NHtBu])DF-NH2) | – | 6.77 | 7.38 | 33 | 73 | 6.48 |
| CC(C)(C)OC(=O)N[C@@H](Cc1c[nH]c2ccccc12)C(=O)N[C@@H](CCCCNC(=O)Nc1c(Cl)cccc1Cl)C(=O)N[C@@H](CC(=O)O)C(=O)N[C@@H](Cc1ccccc1)C(N)=O (Boc-WK([CO-X1])DF-NH2) | – | 6.80 | 7.36 | 44 | 66 | 6.51 |
| CC(C)c1ccccc1NC(=O)NCCCC[C@H](NC(=O)[C@H](Cc1c[nH]c2ccccc12)NC(=O)OC(C)(C)C)C(=O)N[C@@H](CC(=O)O)C(=O)N[C@@H](Cc1ccccc1)C(N)=O (Boc-WK([CO-X2])DF-NH2) | – | 7.64 | 8.36 | 250 | 85 | – |
| CC(C)(C)OC(=O)N[C@@H](Cc1c[nH]c2ccccc12)C(=O)N[C@@H](CCCCNC(=O)Nc1ccccc1[N+](=O)[O-])C(=O)N[C@@H](CC(=O)O)C(=O)N[C@@H](Cc1ccccc1)C(N)=O (Boc-WK([CO-X3])DF-NH2) | – | 7.66 | 8.72 | – | 100 | 7.68 |
| Cc1cccc(NC(=O)NCCCC[C@H](NC(=O)[C@H](Cc2c[nH]c3ccccc23)NC(=O)OC(C)(C)C)C(=O)N[C@@H](CC(=O)O)C(=O)N[C@@H](Cc2ccccc2)C(N)=O)c1 (Boc-WK([CO-X5])DF-NH2) | – | – | – | – | 95 | 7.29 |
| COc1ccccc1NC(=O)NCCCC[C@H](NC(=O)[C@H](Cc1c[nH]c2ccccc12)NC(=O)OC(C)(C)C)C(=O)N[C@@H](CC(=O)O)C(=O)N[C@@H](Cc1ccccc1)C(N)=O (Boc-WK([CO-X6])DF-NH2) | – | – | – | – | 100 | 8.08 |
| CC(C)(C)OC(=O)N[C@@H](Cc1c[nH]c2ccccc12)C(=O)N[C@@H](CCCCNC(=O)Nc1ccc(Cl)cc1Cl)C(=O)N[C@@H](CC(=O)O)C(=O)N[C@@H](Cc1ccccc1)C(N)=O (Boc-WK([CO-X8])DF-NH2) | 8.07 | – | – | – | – | – |
| CC(C)(C)OC(=O)N[C@@H](Cc1c[nH]c2ccccc12)C(=O)N[C@@H](CCCCNC(=O)Nc1cccc(C(F)(F)F)c1)C(=O)N[C@@H](CC(=O)O)C(=O)N[C@@H](Cc1ccccc1)C(N)=O (Boc-WK([CO-X9])DF-NH2) | – | 7.23 | – | – | – | – |
| CC(C)(C)OC(=O)N[C@@H](Cc1c[nH]c2ccccc12)C(=O)N[C@@H](CCCCNC(=O)Nc1ccccc1Br)C(=O)N[C@@H](CC(=O)O)C(=O)N[C@@H](Cc1ccccc1)C(N)=O (Boc-WK([CO-X10])DF-NH2) | – | 8.44 | – | – | – | – |
| CC(C)(C)OC(=O)N[C@@H](Cc1c[nH]c2ccccc12)C(=O)N[C@@H](CCCCNC(=O)Nc1ccc2ccccc2c1)C(=O)N[C@@H](CC(=O)O)C(=O)N[C@@H](Cc1ccccc1)C(N)=O (Boc-WK([CO-βNA])DF-NH2) | – | – | 8.15 | 200 | 79 | 6.85 |
| Cc1ccccc1NC(=O)NCCC[C@H](NC(=O)[C@H](Cc1c[nH]c2ccccc12)NC(=O)OC(C)(C)C)C(=O)N[C@@H](CC(=O)O)C(=O)N[C@@H](Cc1ccccc1)C(N)=O (Boc-W[Orn]([CO-NH(2-Me-phenyl)])DF-NH2) | – | 6.19 | 6.38 | 23 | 36 | – |
| CC(C)(C)OC(=O)N[C@@H](Cc1c[nH]c2ccccc12)C(=O)N[C@@H](CCCCNC(N)=O)C(=O)N[C@@H](CC(=O)O)C(=O)N[C@@H](Cc1ccccc1)C(N)=O (Boc-W[hCit]DF-NH2) | – | 4.92 | – | 0.083 | – | – |
| Cc1ccccc1NC(=O)NCCCCC[C@H](NC(=O)[C@H](Cc1c[nH]c2ccccc12)NC(=O)OC(C)(C)C)C(=O)N[C@@H](CC(=O)O)C(=O)N[C@@H](Cc1ccccc1)C(N)=O (Boc-W[hLys]([CO-NH(2-Me-phenyl)])DF-NH2) | – | 7.03 | 7.92 | – | 83 | – |
| CSCC[C@H](NC(=O)[C@H](Cc1ccc(OS(=O)(=O)O)cc1)NC(=O)[C@@H](N)CC(=O)O)C(=O)NCC(=O)N[C@@H](Cc1c[nH]c2ccccc12)C(=O)N[C@@H](CCSC)C(=O)N[C@@H](CC(=O)O)C(=O)N[C@@H](Cc1ccccc1)C(N)=O [SINCALIDE] | – | – | 9.33 | – | – | 8.92 |

Reference: ChEMBL document CHEMBL1125209, “Boc-CCK-4 derivatives containing side-chain ureas as potent and selective CCK-a receptor agonists” (J Med Chem, 1991)
